The record followed here is ChEMBL document CHEMBL1126902, “Synthesis, chemical reactivity, and antitumor evaluation of congeners of carmethizole hydrochloride, an experimental "acylated vinylogous carbinolamine" tumor inhibitor” (J Med Chem, 1993).

The test system of assay [1] is A549. The experiment in a line: Concentration required to inhibit tumor growth in A549, human lung carcinoma (NSCLC) cell line. It is filed as functional, cell-based. The essentials: (§1)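 Cells grown in RPMI 1640 with 5% fetal calf serum, 5% NuSerum IV and 20 mM HEPES, seeded and allowed to adhere overnight. Compound dissolved in RPMI-1640 plus HEPES and tested over a 5 log range (10 concentrations) for 72 h. Read-out by sulforhodamine B assay. Median-effect dose derived by nonlinear regression of the concentration-effect curve.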

The test system of assay [2] is HT-29. The experiment in a line: Concentration required to inhibit tumor growth in HT29, human colon adenocarcinoma cell line. Type of assay: functional, cell-based. To be noted: Homo sapiens, HT-29. The essentials:
as §1

Assay [3] in a line: Concentration required to inhibit tumor growth in […], human breast adenocarcinoma cell line. Type of assay: functional. The procedure, abridged:
as §1

Assay [4] in a line: Concentration required to inhibit tumor growth in PSN-1, human pancreatic carcinoma cell line. It is filed as functional. The procedure, abridged: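 PSN-1 pancreatic carcinoma cells exposed to compound dissolved in RPMI-1640 plus HEPES at its maximum soluble concentration for 72 h. Read-out by sulforhodamine B colorimetric assay.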
Assay [5] concerns L1210 (Mus musculus). Description: Concentration required to inhibit tumor growth in L1210, murine lymphocytic leukemia cell line.
Assay [6] in a line: Percent increase in life span of dying mice tested in vivo at 45.5 mg/kg against ip implanted LOX amelanotic melanoma in mice (60-day survivors). As to conditions: Mus musculus, 1440 h, route intraperitoneal. Type of assay: functional. The procedure, abridged:
(§2)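 Female CD2F1 mice implanted ip with ascitic fluid carrying ca. 1.7×10^6 LOX amelanotic melanoma cells. Drug given ip on days 1, 5 and 9, starting 24 h after implant, dosed by exact body weight; solutions or suspensions made fresh daily. %ILS is from the median day of death of dying mice versus controls, excluding 60-day survivors.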

A short description of assay [7]: Percent increase in life span of dying mice tested in vivo at 91 mg/kg against ip implanted LOX amelanotic melanoma in mice (60-day survivors). It is filed as functional. To be noted: Mus musculus, 1440 h, route intraperitoneal. The essentials: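 Nude CD2F1 female mice were implanted ip with ascitic fluid containing ca. 1.7×10^6 LOX amelanotic melanoma cells. Drug was given ip on days 1, 5 and 9, starting 24 h after implantation, and dosed by exact body weight. Solutions or suspensions were made fresh daily in saline plus Tween 80. %ILS was calculated from the median day of death of dying mice versus controls, excluding 60-day survivors.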

Assay [8] can be described thus: Change in tumor cell population in ip implanted LOX amelanotic melanoma in mice after administration of compound at 91 mg/kg. Type of assay: functional, Mus musculus. As to conditions: route intraperitoneal. The procedure, abridged: (§3)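 Female CD2F1 mice were implanted ip with ascitic fluid holding ca. 1.7×10^6 LOX cells. Dosing was ip on days 1, 5 and 9, starting 24 h after implantation, by exact body weight, as a solution or suspension in saline plus Tween 80, freshly prepared daily. KE is the net log change in viable tumor cells from start to end of treatment. Bracketed KE assumes Poisson survival, with 60-day survivors tumor-free.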

A short description of assay [9]: Change in tumor cell population in ip implanted LOX amelanotic melanoma in mice after administration of compound at 182 mg/kg. Type of assay: functional, Mus musculus. As to conditions: route intraperitoneal. The essentials:
as §3

Assay [10] in a line: Change in tumor cell population in ip implanted LOX amelanotic melanoma in mice after administration of compound at 22.75 mg/kg. As to conditions: route intraperitoneal. It is filed as functional, Mus musculus. The essentials:
as §3

The nature of assay [11]: Change in tumor cell population in ip implanted LOX amelanotic melanoma in mice after administration of compound at 45.5 mg/kg. As to conditions: route intraperitoneal. It is filed as functional, Mus musculus. The essentials:
as §3

A short description of assay [12]: Percent increase in life span of dying mice tested in vivo at 22.75 mg/kg against ip implanted LOX amelanotic melanoma in mice (60-day survivors). It is filed as functional. As to conditions: Mus musculus, 1440 h, route intraperitoneal. The procedure, abridged: as §2
The nature of assay [13]: Percent increase in life span of dying mice tested in vivo at 182 mg/kg against ip implanted LOX amelanotic melanoma in mice (60-day survivors). It is filed as functional. To be noted: Mus musculus, 1440 h, route intraperitoneal. The essentials:
as §2

For assay [14], the system named is P388. Description: Change in tumor cell population in ip implanted P388 Leukemia in mice after administration of compound at 22.8 mg/kg. As to conditions: route intraperitoneal. Type of assay: functional, Mus musculus. The essentials:
(§4)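 Female Portage-CD2F1 mice were inoculated ip with ascitic fluid holding ca. 5.2×10^6 P388 cells. Dosing was ip on days 1-5, starting 24 h after inoculation, by average body weight, as a solution or suspension in saline plus Tween 80. KE is the net log change in viable tumor cell population from start to end of the treatment period.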

The subject of assay [15] is P388. Description: Change in tumor cell population in ip implanted P388 Leukemia in mice after administration of compound at 45.5 mg/kg. It is filed as functional, Mus musculus. As to conditions: route intraperitoneal. The essentials: (§5)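 P388 leukemia: ascitic fluid with ca. 5.2×10^6 cells inoculated ip into Portage-CD₂F₁ female mice. Drug given ip on days 1-5, starting 24 h after inoculation, dosed by average body weight. Vehicle was saline plus Tween 80, as a solution or suspension. KE = net log change in viable tumor cells from start to end of treatment.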

For assay [16], the system named is P388. Description: Change in tumor cell population in ip implanted P388 Leukemia in mice after administration of compound at 91 mg/kg. As to conditions: route intraperitoneal. It is filed as functional, Mus musculus. The procedure, abridged:
as §5

Assay [17] concerns P388. Description: Percent increase in life span of dying mice tested in vivo at 22.8 mg/kg against ip implanted P388 Leukemia in mice. Type of assay: functional. To be noted: Mus musculus, route intraperitoneal. The essentials: (§6)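 Portage-CD2F1 female mice inoculated ip with ascitic fluid carrying ca. 5.2×10^6 P388 leukemia cells. Drug given ip daily on days 1-5, starting 24 h after inoculation, dosed by average body weight. %ILS is from the median day of death of dying mice versus controls.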

Assay [18] relates to P388. Description: Percent increase in life span of dying mice tested in vivo at 45.5 mg/kg against ip implanted P388 Leukemia in mice. Type of assay: functional. As to conditions: Mus musculus, route intraperitoneal. The procedure, abridged: as §6
Assay [19] has as its system P388. The experiment in a line: Percent increase in life span of dying mice tested in vivo at 91 mg/kg against ip implanted P388 Leukemia in mice. Type of assay: functional. As to conditions: Mus musculus, route intraperitoneal. The essentials:
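Portage-CD2F1 female mice were inoculated ip with ascitic fluid containing ca. 5.2×10^6 P388 leukemia cells. Drug was given ip daily on days 1-5, starting 24 h after inoculation, and dosed by average body weight. %ILS was calculated from the median day of death of dying mice versus controls.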

The subject of assay [20] is P388. The experiment in a line: Change in tumor cell population in ip implanted P388 Leukemia in mice after administration of compound at 11.4 mg/kg. As to conditions: route intraperitoneal. It is filed as functional, Mus musculus. The procedure, abridged: as §4
Assay [21] has as its system P388. Description: Percent increase in life span of dying mice tested in vivo at 11.4 mg/kg against ip implanted P388 Leukemia in mice. It is filed as functional. As to conditions: Mus musculus, route intraperitoneal. The essentials: as §6

Take `CNC(=O)OCc1nc(Sc2ccccc2)n(C)c1COC(=O)NC`: the IC50 in assay [1], in assay [2], in assay [3], in [4] and in [5] was greater than 100 µM throughout.
Regarding `CNC(=O)OCc1nc([S+](C)[O-])n(C)c1COC(=O)NC` (stereo unspecified), the ILS at 45.5 mg/kg was -8% in assay [6] and 27% in [18]. Besides, the ILS at 91 mg/kg was -8% in assay [7] and 17% in [19]. Further, the KE stood at 2 in assay [8]; 1.8 in assay [9]; 2 in [10]; 2 in [11]; 1.4 in assay [14]; 0.9 in assay [15]. Further, the KE in [16] amounted to 1.3; in assay [20] it was 1.4. Also, in assay [12], the ILS at 22.75 mg/kg was -7%. Further, the ILS at 182 mg/kg in assay [13] was found to be 2%. In addition, the ILS at 22.8 mg/kg in assay [17] is 10%. The ILS at 11.4 mg/kg in assay [21] was determined as 10%.

As a reminder, the IC50 is the concentration that inhibits the measured activity by half. Read a high IC50 as lower potency.
